Experimental data gathered from unrelated publications.
Protocols differ between the studies behind these lines.
Effect on: enzyme activity
Mode: inhibitor
CDK5 with p25: Cyclin-dependent kinase 5, with p25 (CDK5, Homo sapiens, UniProt Q00535)
CDK5 with p35: Cyclin-dependent kinase 5, with p35 (CDK5, Homo sapiens, UniProt Q00535)

SMILES | target | method | concentration | time | remaining activity [%]
O=C(Nc1cnn(-c2csc(C(=O)NC3COC3)c2)c1)Nc1c(F)cccc1Cl | CDK5 with p25 |  | 5 µM |  | 88.2
CCCOc1ccc(OC)c(F)c1C(=O)c1ccc(C(=O)N[C@@H]2CNC[C@H]2NC(=O)c2ccc3[nH]ncc3c2)cc1 | CDK5 with p25 |  | 0.1 µM |  | 112
Cc1cnc(NC2CCOCC2)nc1-n1cnc(C(=O)NC(CN)c2cc(F)cc(Cl)c2)c1 (stereo not shown) | CDK5 with p35 | radiometric | 1 µM |  | 4
Cc1sc(C(=O)NC2COC2)cc1-n1cc(NC(=O)Nc2c(F)cccc2Cl)cn1 | CDK5 with p25 |  | 10 µM |  | 97.6
CC(C)(C)c1nc(-c2cccc(NS(=O)(=O)c3c(F)cccc3F)c2F)c(-c2ccnc(N)n2)s1 | CDK5 with p35 | radiometric | 1 µM |  | 82
CC[C@H](C)[C@H](NC(=O)[C@H](CCC(N)=O)NC(=O)[C@H](CC(C)C)NC(=O)[C@H](CCSC)NC(=O)[C@H](CCCCN)NC(=O)[C@H](CO)NC(=O)[C@H](CO)NC(=O)[C@H](CCSC)NC(=O)[C@H](CC(C)C)NC(=O)[C@H](CC(N)=O)NC(=O)[C@@H](NC(=O)[C@@H](NC(=O)[C@H](CO)NC(=O)[C@H](CC(C)C)NC(=O)[C@H](CS)NC(=O)[C@H](CCCNC(=N)N)NC(=O)[C@H](CC(=O)O)NC(=O)[C@H](Cc1c[nH]c2ccccc12)NC(=O)[C@H](Cc1ccccc1)NC(=O)[C@H](C)NC(=O)[C@H](CCC(=O)O)NC(=O)[C@@H](N)CCCCN)C(C)C)[C@@H](C)CC)C(=O)N[C@@H](CC(N)=O)C(=O)N[C@@H](C)C(=O)O | CDK5 with p25 | radiometric | 500 µM | 20 min | 28
COc1cc(Cl)c(C(=O)N[C@@H](CN[C@H]2CC[C@@H](N)CC2)Cc2ccc(C#N)cc2)cc1-c1ccc(CN[C@H](C)c2ccc(C)cc2)o1 | CDK5 with p25 |  | 1 µM |  | 102
CC(C)(O)[C@H]1CC[C@H](Nc2ccc3ncc(-c4cccc(C(F)(F)F)c4)n3n2)CC1 | CDK5 with p35 |  | 1 µM |  | 97.7
CCN(CC)c1ccc(C2=NNC(=O)CC2C)cc1[N+](=O)[O-] (stereo not shown) | CDK5 with p35 |  | 10 µM |  | 109
O=C(Nc1cnn(-c2csc(C(=O)NC3COC3)c2)c1)Nc1ccccc1Cl | CDK5 with p25 |  | 5 µM |  | 101
